The source of these data is ChEMBL document CHEMBL1146122, “Neuropeptide Y (NPY) Y4 receptor selective agonists based on NPY(32-36): development of an anorectic Y4 receptor selective agonist with picomolar affinity” (J Med Chem, 2006).

Test [1] addresses T1, Neuropeptide Y receptor type 4 (Homo sapiens, UniProt P50391). The test is described as follows: Agonist activity at human NPY4 receptor in CHO cells by inhibition of forskolin-stimulated cAMP synthesis.
Test [2] is filed under the species Homo sapiens. Kind of test: Selectivity for human NPY4 over NPY1 receptor.
Test [3] can be described thus: Displacement of […] from rat-human hybrid NPY5 receptor expressed in CHO cells. The format is cell-based. A digest of the protocol:
(§1)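 Competition binding on membranes (5-10 µg protein) from CHO cells stably expressing human Y1, Y2 or rat-human hybrid Y5 receptors. Radioligand 0.2 nM 125I-PYY, incubated with a range of peptide concentrations in 50 mM HEPES pH 7.3, 0.1% BSA, 2.5 mM CaCl2 and 1 mM MgCl2 for 90 min at room temperature. Bound ligand separated on PEI-treated glass fibre filters, washed with PBS and γ-counted. 1 µM NPY defined nonspecific binding. Duplicate points, three experiments, nonlinear regression.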

In test [4] the target is T2, Neuropeptide Y receptor type 2 (Homo sapiens, UniProt P49146).
T2 sequence (P49146 whole entry): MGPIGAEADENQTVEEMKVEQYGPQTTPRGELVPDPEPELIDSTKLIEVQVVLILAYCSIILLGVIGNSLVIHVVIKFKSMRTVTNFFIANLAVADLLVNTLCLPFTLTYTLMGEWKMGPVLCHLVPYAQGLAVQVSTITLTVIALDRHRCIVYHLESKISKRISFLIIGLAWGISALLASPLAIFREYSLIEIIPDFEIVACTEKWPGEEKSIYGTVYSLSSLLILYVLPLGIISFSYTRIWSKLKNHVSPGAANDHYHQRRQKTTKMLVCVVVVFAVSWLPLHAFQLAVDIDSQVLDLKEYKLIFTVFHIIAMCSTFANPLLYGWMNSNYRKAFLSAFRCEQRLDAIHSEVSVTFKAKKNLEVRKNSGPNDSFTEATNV
The test is described as follows: Agonist activity at human NPY2 receptor in CHO cells by inhibition of forskolin-stimulated cAMP synthesis. The format is functional, cell-based. A digest of the protocol:
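Whole-cell cAMP: Y1 in HEK293 cells; Y2, Y4 and Y5 in CHO cells; 30,000 cells/well grown 48 h. Cells preincubated 20 min at 37 °C in HBSS with 10 mM HEPES pH 7.4, 0.2% BSA, 4 mM MgCl2 and 1 mM IBMX. Then 10 min at 37 °C with forskolin (2.5 µM CHO; 5.0 µM HEK293) plus graded peptide. Ethanol lysis, 125I-cAMP flashplate readout. Triplicate points, ≥3 repeats, nonlinear regression.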

Test [5] deals with T3, Neuropeptide Y receptor type 1 (Homo sapiens, UniProt P25929).
T3 sequence (P25929 whole entry): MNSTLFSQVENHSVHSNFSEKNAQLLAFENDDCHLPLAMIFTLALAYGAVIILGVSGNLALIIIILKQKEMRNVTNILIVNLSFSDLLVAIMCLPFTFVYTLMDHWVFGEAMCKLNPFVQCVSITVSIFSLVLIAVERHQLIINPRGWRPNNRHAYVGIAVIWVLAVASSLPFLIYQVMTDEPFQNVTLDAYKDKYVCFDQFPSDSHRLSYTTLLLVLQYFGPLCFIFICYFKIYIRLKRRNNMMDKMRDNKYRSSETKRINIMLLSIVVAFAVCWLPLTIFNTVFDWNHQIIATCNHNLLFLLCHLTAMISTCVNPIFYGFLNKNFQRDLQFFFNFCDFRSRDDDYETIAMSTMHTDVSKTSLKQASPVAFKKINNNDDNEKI
Kind of test: Displacement of […] from human NPY1 receptor expressed in CHO cells. The format is cell-based. A digest of the protocol:
as §1

The target in test [6] is T1, Neuropeptide Y receptor type 4. The test is described as follows: Displacement of [125I]hPP from human NPY4 receptor expressed in CHO cells. The format is cell-based. A digest of the protocol: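 Y4 binding used membranes from CHO cells stably expressing cloned human Y4, with 125I-PP as radioligand. Competing peptides were tested over a range of concentrations in 50 mM HEPES pH 7.3, 0.1% BSA, 2.5 mM CaCl2 and 1 mM MgCl2 for 90 min at room temperature. Separation was by filtration and γ-counting. Nonspecific binding was taken with 1 µM PP. Duplicate points, three experiments, nonlinear regression.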

Test [7] is filed under the species Homo sapiens. Kind of test: Selectivity for human NPY4 over NPY2 receptor.
Test [8] deals with T2, Neuropeptide Y receptor type 2. Kind of test: Displacement of […] from human NPY2 receptor expressed in CHO cells. The format is cell-based. A digest of the protocol:
as §1

Test [9] in a line: Selectivity for human NPY4 over rat-human hybrid NPY5 receptor.
Test [10] has as its target T3, Neuropeptide Y receptor type 1. Kind of test: Agonist activity at human NPY1 receptor in CHO cells by inhibition of forskolin-stimulated cAMP synthesis. The format is functional, cell-based.

Non-standard residues stand in square brackets, D forms with d. Residues, ends and D or L forms follow the SMILES beside them. Nva = CCC[C@H](N)C(=O)O

T1 sequence (P50391 whole entry): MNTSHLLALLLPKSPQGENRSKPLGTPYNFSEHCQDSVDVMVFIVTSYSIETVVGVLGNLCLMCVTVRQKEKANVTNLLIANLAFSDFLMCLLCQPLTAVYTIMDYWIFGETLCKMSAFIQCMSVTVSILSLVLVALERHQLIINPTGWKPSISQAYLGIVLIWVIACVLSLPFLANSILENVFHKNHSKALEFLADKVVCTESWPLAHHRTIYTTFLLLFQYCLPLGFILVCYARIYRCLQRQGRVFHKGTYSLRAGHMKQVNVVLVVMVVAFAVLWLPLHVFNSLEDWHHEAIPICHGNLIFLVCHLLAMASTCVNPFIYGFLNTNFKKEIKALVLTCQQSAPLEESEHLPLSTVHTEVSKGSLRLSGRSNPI

Usually EC50 stands for the concentration at which the effect is half-maximal. A higher EC50 goes with weaker potency. For orientation: Ki means a dissociation constant, usually derived from enzyme kinetics or from competition with a known ligand. Higher therefore signals weaker binding. `CCC[C@H](NC(=O)[C@H](CCCN=C(N)N)NC(=O)[C@H](Cc1c[nH]c2ccccc12)NC(=O)[C@H](Cc1ccc(O)cc1)NC(=O)[C@H](CCCN=C(N)N)NC(=O)[C@H](CCC)NC(=O)[C@H](CCCN=C(N)N)NC(=O)[C@H](Cc1c[nH]c2ccccc12)NC(=O)[C@H](Cc1ccc(O)cc1)NC(=O)[C@H](CCCN=C(N)N)NC(=O)[C@H](CCC)NC(=O)[C@H](CCCN=C(N)N)NC(=O)[C@@H](N)Cc1c[nH]c2ccccc12)C(=O)N[C@@H](CCCN=C(N)N)C(=O)N[C@@H](Cc1ccc(O)cc1)C(N)=O` (H-WR[Nva]RYWR[Nva]RYWR[Nva]RY-NH2): the half-maximal effective concentration (EC50) in test [1] was 230 nM; in test [4], 1180 nM. In addition, the Selectivity ratio in test [2] is 10; in [7] it was 14; in [9] it was 40. The Ki in [3] was determined as 160 nM; in test [5], 30 nM; in test [6], 3.9 nM; in [8], 50 nM.
For the compound `CCC[C@H](NC(=O)[C@H](CCCN=C(N)N)NC(=O)[C@H](Cc1c[nH]c2ccccc12)NC(=O)[C@@H](N)CCCC[C@H](N)C(=O)N[C@@H](Cc1c[nH]c2ccccc12)C(=O)N[C@@H](CCCN=C(N)N)C(=O)N[C@@H](CCC)C(=O)N[C@@H](CCCN=C(N)N)C(=O)N[C@@H](Cc1ccc(O)cc1)C(N)=O)C(=O)N[C@@H](CCCN=C(N)N)C(=O)N[C@@H](Cc1ccc(O)cc1)C(N)=O` (stereo in doubt; 4B), the EC50 came to 370 nM in test [1] and 1410 nM in test [10]. The Ki in test [3] was determined as 280 nM; in test [5] it was 80 nM; in test [6] it was 2 nM; in test [8] it was 530 nM.
For the compound `CC(C)C[C@H](NC(=O)[C@H](CCCN=C(N)N)NC(=O)[C@H](Cc1ccc(O)cc1)NC(=O)[C@@H](N)CCCC[C@H](N)C(=O)N[C@@H](Cc1ccc(O)cc1)C(=O)N[C@@H](CCCN=C(N)N)C(=O)N[C@@H](CC(C)C)C(=O)N[C@@H](CCCN=C(N)N)C(=O)N[C@@H](Cc1ccc(O)cc1)C(N)=O)C(=O)N[C@@H](CCCN=C(N)N)C(=O)N[C@@H](Cc1ccc(O)cc1)C(N)=O`, the 50% effective concentration (EC50) came to 14.8 nM in test [1] and 240 nM in test [10]. The Ki was greater than 1000 nM in [3], 7.5 nM in test [5], 0.05 nM in test [6] and 890 nM in [8].
